The text below walks through data of paper PMC4272346 (Biochemistry, 2013).

Series [1] has as its target T1, NS3h (Hepatitis C virus genotype 1b, UniProt Q9WMX2). The experiment in a line: Electrophoretic mobility shift assay of NS3h-Cy5-dT15 complex. Format: binding. Background: Mobility shift assays separate free from complexed probe on a gel.
The test system of series [2] is NS3h (wildtype). To be noted: read-out: IC50, polarization shift of a Cy5 labeled oligonucleotide; NS3h bound to Cy5-labeled DNA oligonucleotide; ref 11 (Mukherjee et al.); cited from earlier work.
A further series concerns the target NS3h_E493Q. The series is described as follows: FP-based DNA binding assay, displacement from mutant. Set-up: species or system hepatitis C virus. The note with it: Cy5-dT15 displacement at EC85 of protein. An outline of the steps: (§1)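 Fluorescence polarization displacement using C-terminally His-tagged NS3h helicase domain mutants and wildtype. Each protein was at its EC85 from titration, with the test compound added in DMSO. Excitation 635 nm, emission 667 nm. IC50 came from dose-response fits, and Ki from Cheng-Prusoff using protein EC50 and concentration, assuming competition with DNA.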

For the next series, the target named is full-length NS3 (Hepatitis C virus genotype 1b, UniProt Q9WMX2). The series is described as follows: Studies repeated with full-length NS3 with and without NS4A. The note with it: presence and absence of NS4A.
The target of the next series is NS3h R467E. The experiment in a line: FP-based DNA binding assay, displacement from mutant. Set-up: species or system hepatitis C virus. To be noted: Cy5-dT15 displacement at EC85 of protein. An outline of the steps:
as §1

The next series addresses NS3h_E291Q. Described as above. Set-up: species or system hepatitis C virus. The note with it: Cy5-dT15 displacement at EC85 of protein. An outline of the steps:
as §1

The target in series [3] is T1, NS3h. The experiment in a line: Isothermal titration calorimetry. It counts as binding. An outline of the steps: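 NS3h was dialysed overnight into 25 mM MOPS pH 7.0, 1.25 mM MgCl2, 0.01% Tween 20, quantified by A280 (ε 52,360 M−1cm−1) and used at 20 μM. The test compound was 250 μM in dialysis buffer, given as 16 injections of 3 μl at 300 s intervals at 5 °C, with the first injection excluded. Baseline was zeroed on the mean of the last three injections, then fitted to an independent sites model. Three titrations were run.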
A general note: Isothermal titration calorimetry measures the heat released or taken up as one component is titrated into another.

The target in series [4] is T1, NS3h. The experiment in a line: ATPase assay 2: NS3h-catalyzed ATP hydrolysis in the absence of nucleic acids. It counts as biochemical.
The target in series [5] is T1, NS3h. The experiment in a line: ATPase assay 1: DNA. Format: biochemical.
For another series, the target named is NS3h_H369K. The experiment in a line: FP-based DNA binding assay, displacement from mutant. More on the design: species or system hepatitis C virus. The note with it: Cy5-dT15 displacement at EC85 of protein. A digest of the protocol:
as §1

Another series has as its target NS3h-dT20 complex (Hepatitis C virus genotype 1b, UniProt Q9WMX2). The series is described as follows: DSC of pre-assembled NS3h-dT20 complex. Format: binding. An outline of the steps:
(§2)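 Where present, dT20 was at 10 μM, and the test compound was at 10 μM–5 mM. Samples were heated 20–100 °C at 1 °C/min, with a repeat scan of the same sample as baseline. Fitting used a scaled two-state model. For the NS3h-dT20 samples, Tm versus compound concentration was fitted to a dose-response equation.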

The next series has as its target NS3h_D290N. The series is described as follows: FP-based DNA binding assay, displacement from mutant. Set-up: species or system hepatitis C virus. To be noted: Cy5-dT15 displacement at EC85 of protein. An outline of the steps: as §1
Series [6] has as its target T1, NS3h. The experiment in a line: Differential scanning calorimetry. Format: binding. The note with it: 10 μM NS3h, 300 μM ATA. A digest of the protocol: as §2
The target of series [7] is T2, NS3h (wildtype) (Hepatitis C virus (genotype 1b, con1; …, UniProt Q9WMX2 1192-1657). The experiment in a line: EMSA.
For series [8], the target named is T2, NS3h (wildtype). The series is described as follows: ITC.

As usually defined, the Kd is the constant that tells how readily two partners part at equilibrium. Read a low Kd as tighter binding. For orientation: Ki means a dissociation constant, usually derived from enzyme kinetics or from competition with a known ligand. The low end stands for higher affinity, the high end for lower affinity. A word on the EC50: it is the concentration giving half of the maximal effect. The low end stands for higher potency in that assay, the high end for lower potency in that assay. Consider `O=C(O)C1=CC(=C(c2ccc(O)c(C(=O)O)c2)c2ccc(O)c(C(=O)O)c2)C=CC1=O` [ATA, aurintricarboxylic acid], for which the IC50 on NS3h [1] is 4000 nM; with NS3h (wildtype) [2], 1400 nM. Further, the “Relative Ki (Cheng-Prusoff) compared with wildtype NS3h” value was “higher” at NS3h_E493Q; “higher” on NS3h R467E; “notably lower” on NS3h_E291Q; “similar” at NS3h_H369K; “notably lower” on NS3h_D290N. For the same molecule, the “Sensitivity of full-length NS3 compared with NS3h” value on full-length NS3 is listed as “not noted any differences in the sensitivity”. This molecule also gave a dissociation constant (Kd) on NS3h [3] of 1300 ± 200 nM. Further, at NS3h [3] (20 μM NS3h titrated with 250 μM ATA, 5 °C), the “ATA monomers binding per NS3h (stoichiometry)” value is 1.5. Moreover, the ΔH of binding on NS3h [3] (ITC, 5 °C) is -3.2 ± 0.14 kcal/mol. The molecule also registered a ΔS of binding on NS3h [3] (at 5 °C) of 63 J/mol K. In addition, the “−TΔS of binding” value on NS3h [3] (at 5 °C) is -4.18 kcal/mol. At NS3h [3] (at 5 °C, from Kd), the ΔG of binding was -7.39 ± 0.072 kcal/mol. The Ki at NS3h [4] worked out at 450 ± 150 nM; at NS3h [5], 1400 ± 200 nM. At NS3h-dT20 complex, this molecule displayed an EC50 of about 500000 nM. Besides, the “Maximum decrease of Tm of NS3h-dT20 complex” value on NS3h-dT20 complex (NS3h and dT20 10 μM each, dose response fit) came out at 11 ± 3 °C. At NS3h [6], the “Change in enthalpy of unfolding (ΔΔH)” value is -52.1 kcal/mol. Besides, the “Increase of unfolding temperature of NS3h” value at NS3h [6] was determined as 8 °C.

TTTTTTTTTTTTTTT (ssDNA) [Cy5-dT15]: the binding result with NS3h (wildtype) [7] is given as “binds”.

Consider TTTTTTTTTTTTTTTTTTTT (ssDNA) [dT20], for which, in the series with NS3h (wildtype) [8], the binding result was “binds”.
